Measurements gathered from unrelated publications.
Protocols differ between the studies behind these lines.
Target: Tyrosine-protein kinase receptor UFO (AXL, Homo sapiens, UniProt P30530)
Tested at: 1 µM
Residues used in one study (P30530 26-894): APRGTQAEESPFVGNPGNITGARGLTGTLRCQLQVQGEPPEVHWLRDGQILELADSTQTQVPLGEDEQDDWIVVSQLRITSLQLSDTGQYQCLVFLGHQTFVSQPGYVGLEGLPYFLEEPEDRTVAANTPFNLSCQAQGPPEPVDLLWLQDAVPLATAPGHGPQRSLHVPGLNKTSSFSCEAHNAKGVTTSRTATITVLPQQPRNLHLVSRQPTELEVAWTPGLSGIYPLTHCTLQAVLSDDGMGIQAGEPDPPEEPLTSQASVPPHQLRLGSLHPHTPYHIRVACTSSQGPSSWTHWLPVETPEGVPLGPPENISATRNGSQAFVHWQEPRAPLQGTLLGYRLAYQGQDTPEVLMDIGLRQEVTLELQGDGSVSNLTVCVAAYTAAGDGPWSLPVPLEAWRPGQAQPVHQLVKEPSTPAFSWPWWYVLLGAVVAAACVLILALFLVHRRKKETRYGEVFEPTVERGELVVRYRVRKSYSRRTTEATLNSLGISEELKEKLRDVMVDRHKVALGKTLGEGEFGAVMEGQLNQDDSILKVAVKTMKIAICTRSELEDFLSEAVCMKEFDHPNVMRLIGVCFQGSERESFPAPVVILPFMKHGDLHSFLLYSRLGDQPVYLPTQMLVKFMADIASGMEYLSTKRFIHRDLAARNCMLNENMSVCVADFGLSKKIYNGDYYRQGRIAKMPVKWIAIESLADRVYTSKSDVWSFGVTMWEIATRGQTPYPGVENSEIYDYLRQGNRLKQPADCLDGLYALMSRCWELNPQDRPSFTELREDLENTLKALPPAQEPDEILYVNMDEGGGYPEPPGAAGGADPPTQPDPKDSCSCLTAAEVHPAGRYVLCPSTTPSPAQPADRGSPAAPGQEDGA

SMILES	test	measurement	result
C=CC(=O)N1CCC([C@@H]2CCNc3c(C(N)=O)c(-c4ccc(Oc5ccccc5)cc4)nn32)CC1	enzyme activity, inhibitor	inhibition	0%
CN1CCN(C(=O)c2ccc(NC(=O)Nc3ccc(N(C)c4ccnc(Nc5ccc(CS(C)(=O)=O)cc5)n4)cc3)cc2)CC1	binding, competition with immobilised ligand	remaining binding	9.7%
C=CC(=O)N1CCC[C@@H](n2nc(-c3ccc(Oc4ccccc4)cc3)c3c(N)ncnc32)C1	enzyme activity, inhibitor	inhibition	34%
C#Cc1cnc(Nc2ccnc(CO)c2)nc1Nc1ccccc1S(C)(=O)=NC#N (centres unmarked)	enzyme activity, inhibitor	remaining activity	26.1%
C[C@]1(O)CCCN(c2nc(Nc3ccc(S(=O)(=O)N[C@H]4CC[C@H](CN5CCN(c6ccc(C7CCC(=O)NC7=O)cc6F)CC5)CC4)cc3Cl)ncc2C(F)(F)F)C1 (some centres unmarked)	binding, competition with immobilised ligand	remaining binding	98%
C#Cc1cnc(Nc2ccc(CO)nc2)nc1Nc1ccccc1S(C)(=O)=NC#N (centres unmarked)	enzyme activity, inhibitor	remaining activity	27.6%
Cc1cc(S(=O)(=O)N[C@H]2CC[C@H](CN3CCN(c4ccc(C5CCC(=O)NC5=O)cc4F)CC3)CC2)ccc1Nc1ncc(C(F)(F)F)c(N2CCC[C@](C)(O)C2)n1 (some centres unmarked)	binding, competition with immobilised ligand	remaining binding	56%
C[C@H]1CC[C@H](n2c3cnccc3c3cnc(Nc4ccc5c(n4)CCN(C(=O)CO)C5)nc32)CC1	binding, competition with immobilised ligand	remaining binding	81%
